Measurements gathered from unrelated publications.
Protocols differ between the studies behind these lines. pIC50, pKi: −log10 of the molar value.
HRH3: Histamine H3 receptor (HRH3, Homo sapiens, UniProt Q9Y5N1)
CHRNA7: Neuronal acetylcholine receptor subunit alpha-7 (CHRNA7, Homo sapiens, UniProt P36544)
CNR2: Cannabinoid receptor 2 (CNR2, Homo sapiens, UniProt P34972)
Ntsr1: Neurotensin receptor type 1 (Ntsr1, Rattus norvegicus, UniProt P20789)

CC(C)(C)OC(=O)N1CCN(C(=O)n2cc(-c3ccc(OC(F)(F)F)cc3)nn2)C(Cc2ccccc2)C1 (stereo not drawn) has a pIC50 of 8.09 (Monoacylglycerol lipase ABHD6 (Abhd6, Mus musculus, UniProt Q8R2Y0); enzyme activity, inhibitor).
With CNC(=O)c1ccc(-c2cnn3ccc(C(=O)N(C)c4ccc(Cl)c(C(=O)OC)c4)cc23)cc1 the pIC50 was under 4.52 (HRH3; cell-free assay).
With COc1ccc2[nH]c3c(c2c1)CCN(C)CC3 the pIC50 was 4.95 (CHRNA7; ion current, antagonist, two-electrode voltage clamp; oocytes).
CCC(CC)(NC(=O)c1ccc(N2CC(OC)C2)c(OC[C@H]2C[C@@H]2CO)n1)C(=O)NCCOCCOCCNC(=O)c1ccc2c(c1)C1(OC2=O)c2ccc(N(C)C)cc2[Si](C)(C)c2cc(N(C)C)ccc21 has a pKi of 5.79 (CNR2; ligand displacement, radioligand; cell membranes).
With CC(C)C[C@@H]1NC(=O)[C@H](C(C)(C)C)NC(=O)[C@H](Cc2ccc(O)cc2)NC(=O)[C@@H]2CCCN2C(=O)[C@H](CCCCN)NC(=O)[C@H](CCCNC(=N)N)NC1=O the pKi was under 4.00 (Ntsr1; ligand displacement).
C=C1CC[C@H]2O[C@]2(C)CC[C@@H]2[C@@H]1CC2(C)C gave a pKi of under 5.00 (CNR2; ligand displacement, radioligand; cell membranes).
CC[C@H](C)[C@H](NC(C)=O)C(=O)N[C@@H](CCC(=O)O)C(=O)N[C@H](C(=O)N[C@H](C=O)CC(=O)O)[C@@H](C)O gave a pIC50 of 7.13 (Caspase-2 (Homo sapiens, UniProt P42575); enzyme activity, inhibitor).
For CCC(CC)(NC(=O)c1ccc(C2CC2)c(Cc2ccc(F)cc2)n1)C(=O)NCCOCCOCCNC(=O)c1ccc2c(c1)C(=O)OC21c2ccc(N)c(S(=O)(=O)O)c2Oc2c1ccc(N)c2S(=O)(=O)O, the pKi was 6.85 (CNR2; ligand displacement, radioligand; cell membranes).
The pKi of CC(C)C[C@H](NC(=O)[C@@H](N)C(C)(C)C)C(=O)N[C@@H](CCCNC(=N)N)C(=O)N[C@@H](CCCCN)C(=O)N1CCC[C@H]1C(=O)N[C@@H](Cc1ccc(O)cc1)C(=O)O is reported as under 4.00 (Ntsr1; ligand displacement, flow cytometry).
For COC(=O)c1cc(N(C)C(=O)c2ccn3ncc(-c4ccc(C(=O)O)cc4)c3c2)ccc1Cl, the pIC50 was under 4.52 (HRH3; cell-free assay).
The pIC50 of COc1ccc2c3c([nH]c2c1)CCN(C)CC3 is reported as 4.99 (CHRNA7; ion current, antagonist, two-electrode voltage clamp; oocytes).
For CCCCCc1cc(O)c2c(c1)OC(C)(CCC=C(C)C)C=C2 (stereo not drawn), the pKi was 5.76 (CNR2; ligand displacement, radioligand; cell membranes).
